Measurements: ChEMBL document CHEMBL1122781, “[(Aminomethyl)aryloxy]acetic acid esters. A new class of high-ceiling diuretics. 1. Effects of nitrogen and aromatic nuclear substitution” (J Med Chem, 1984)

How the values were obtained:
[1] = test system: Rattus norvegicus; experiment: Diuretic activity was evaluated by measuring amount of K+ during 0-6 h in urine of normotensive saline loaded rats at 1.0 mg/kg, po; assay type: ADME, organism-based; set-up: dose 1 mg/kg, route oral; details: in vivo
How it was run: (§1)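 Male Sprague–Dawley rats (275–375 g), fed and watered ad libitum before testing but not during it, eight per group. Compound in 0.2% methylcellulose/water given orally at 2 mL/kg, immediately followed by a 0.9% saline load equal to 5% of body weight. Rats were kept in individual metabolism cages. Urine was sampled at 2, 6 and 24 h for volume, Na+, K+, Cl−, uric acid and osmolality.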

[2] = test system: Canis familiaris; experiment: Diuretic activity was evaluated by measuring amount of Cl- during 0-6 hr in urine of normotensive saline loaded dogs at 0.03mg/kg, po; assay type: ADME, organism-based, Canis lupus familiaris; details: dog, in vivo
How it was run: (§2)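 Conscious female dogs, each given one oral dose per experiment. Urine and heparinized venous plasma were taken at each collection time. Urine was centrifuged and chilled, and plasma was separated within 30 min. Both were assayed for Na+, K+, Cl−, urate and glucose. Results are mean excretion in mequiv kg−1 (6 h)−1, with at least two dogs per dose.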

[3] = test system: Canis familiaris; experiment: Diuretic activity was evaluated by measuring amount of Cl- during 0-6 h in urine of normotensive saline loaded dogs at 3.0 mg/kg, po; assay type: ADME, organism-based, Canis lupus familiaris; set-up: dose 3 mg/kg, route oral; details: dog, in vivo; how it was run: as §2
[4] = test system: Canis familiaris; experiment: Diuretic activity was evaluated by measuring amount of K+ during 0-6 h in urine of normotensive saline loaded dogs at 1.0 mg/kg, po; assay type: ADME, organism-based, Canis lupus familiaris; set-up: dose 1 mg/kg, route oral; details: dog, in vivo; how it was run: as §2
[5] = test system: Rattus norvegicus; experiment: Diuretic activity was evaluated by measuring amount of Na+ during 0-6 hr in urine of normotensive saline loaded rats at 0.1 mg/kg, po; assay type: ADME, organism-based; set-up: dose 0.1 mg/kg, route oral; details: in vivo
How it was run: (§3)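 Male normotensive Sprague–Dawley rats (275–375 g), eight per group. Test compound or vehicle (0.2% methylcellulose in water, 2 mL/kg) is given by mouth, followed at once by a 0.9% saline load equal to 5% of body weight. Rats are housed in metabolism cages without food or water. Urine is collected at 2, 6 and 24 h and assayed for Na+, K+, Cl−, uric acid and osmolality.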

[6] = Diuretic activity was evaluated by measuring amount of Na+ during 0-6 hr in urine of […] monkey at 3mg/kg, po; assay type: ADME, organism-based; details: simiiformes, in vivo
How it was run: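 Male and female cynomolgus monkeys, fasted 16–18 h with water until dosing, six per dose. Compound or vehicle is given through a nasogastric tube, then a 50 mL/kg water load. No food or water for 6 h in metabolism cages. Urine is collected at 0–1, 1–2, 2–4 and 4–6 h and analyzed for electrolytes, uric acid and glucose.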

[7] = test system: Canis familiaris; experiment: Diuretic activity was evaluated by measuring amount of Cl- during 0-6 h in urine of normotensive saline loaded dogs at 1.0 mg/kg, po; assay type: ADME, organism-based, Canis lupus familiaris; set-up: dose 1 mg/kg, route oral; details: dog, in vivo; how it was run: as §2
[8] = test system: Rattus norvegicus; experiment: Diuretic activity was evaluated by measuring amount of Na+ during 0-6 h in urine of normotensive saline loaded rats at 0.3 mg/kg, po; assay type: ADME, organism-based; set-up: dose 0.3 mg/kg, route oral; details: in vivo; how it was run: as §3
[9] = test system: Canis familiaris; experiment: Diuretic activity was evaluated by measuring amount of Na+ during 0-6 hr in urine of normotensive saline loaded dogs at 3.0mg/kg, po; assay type: ADME, organism-based, Canis lupus familiaris; details: dog, in vivo, 3 mg/kg
How it was run: (§4)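 Conscious dogs, each given a single oral dose per experiment, with at least two dogs per dose. Urine volume is measured; aliquots are centrifuged and chilled. Heparinized venous blood (4 mL) is drawn at each urine collection. Urine and plasma are analyzed for Na+, K+, Cl−, urate and glucose. Result is mean Na+ excretion in mequiv kg−1 (6 h)−1.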

[10] = test system: Canis familiaris; experiment: Diuretic activity was evaluated by measuring amount of Na+ during 0-6 h in urine of normotensive saline loaded dogs at 0.3 mg/kg, po; assay type: ADME, organism-based, Canis lupus familiaris; set-up: dose 0.3 mg/kg, route oral; details: dog, in vivo; how it was run: as §4
[11] = test system: Rattus norvegicus; experiment: Diuretic activity was evaluated by measuring amount of K+ during 0-6 hr in urine of normotensive saline loaded rats at 0.3mg/kg, po; assay type: ADME, organism-based; details: in vivo; how it was run: as §1
[12] = Diuretic activity was evaluated by measuring amount of Cl- during 0-6 h in urine of normotensive […] monkey at 10mg/kg, po; assay type: ADME, organism-based; details: simiiformes, in vivo
How it was run: (§5)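 Male and female cynomolgus monkeys, fasted 16–18 h with water until dosing, six per dose. Compound or vehicle was given by pediatric nasogastric tube, followed at once by a 50 mL/kg water load. Monkeys were kept in metabolism cages without food or water for 6 h. Urine was collected at 0–1, 1–2, 2–4 and 4–6 h, and volume, electrolytes, uric acid and glucose were measured.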

[13] = test system: Rattus norvegicus; experiment: Diuretic activity was evaluated by measuring amount of Na+ during 0-6 h in urine of normotensive saline loaded rats at 10.0 mg/kg, po; assay type: ADME, organism-based; set-up: dose 10 mg/kg, route oral; details: in vivo; how it was run: as §3
[14] = test system: Rattus norvegicus; experiment: Diuretic activity was evaluated by measuring amount of Na+ during 0-6 hr in urine of normotensive saline loaded rats at 1.0mg/kg, po; assay type: ADME, organism-based; details: in vivo, 1 mg/kg; how it was run: as §3
[15] = test system: Canis familiaris; experiment: Diuretic activity was evaluated by measuring amount of Na+ during 0-6 h in urine of normotensive saline loaded dogs at 0.03 mg/kg, po; assay type: ADME, organism-based, Canis lupus familiaris; set-up: dose 0.03 mg/kg, route oral; details: dog, in vivo; how it was run: as §4
[16] = test system: Rattus norvegicus; experiment: Percent change of arterial blood pressure in spontaneously hypertensive rats at the dose of 10 mg/kg (p.o.) after 6 hr (control BP(mm Hg)=219); assay type: functional; details: route oral
[17] = test system: Rattus norvegicus; experiment: Percent change of arterial blood pressure in spontaneously hypertensive rats at the dose of 1 mg/kg (p.o.) after 24 hr (control BP(mm Hg)=215); assay type: functional; details: route oral
[18] = Diuretic activity was evaluated by measuring amount of K+ during 0-6 hr in urine of normotensive […] monkey at 30mg/kg, po; assay type: ADME, organism-based; details: simiiformes, in vivo; how it was run: as §5
[19] = test system: Canis familiaris; experiment: Diuretic activity was evaluated by measuring amount of Na+ during 0-6 hr in urine of normotensive saline loaded dogs at 0.1 mg/kg, po; assay type: ADME, organism-based, Canis lupus familiaris; set-up: dose 0.1 mg/kg, route oral; details: dog, in vivo; how it was run: as §4
[20] = test system: Rattus norvegicus; experiment: Diuretic activity was evaluated by measuring amount of Na+ during 0-6 hr in urine of normotensive saline loaded rats at 30.0mg/kg, po; assay type: ADME, organism-based; details: in vivo, 30 mg/kg; how it was run: as §3
[21] = test system: Rattus norvegicus; experiment: Oral dose necessary to produce an excretion of 2 mequiv of Na+/kg in the rat urine in the 4-h period after peroral administration; assay type: ADME, organism-based; details: in vivo
[22] = test system: Rattus norvegicus; experiment: Diuretic activity was evaluated by measuring amount of Cl- during 0-6 hr in urine of normotensive saline loaded rats at 10.0mg/kg, po; assay type: ADME, organism-based; details: in vivo, 10 mg/kg; how it was run: as §1
[23] = test system: Rattus norvegicus; experiment: Diuretic activity was evaluated by measuring amount of Cl- during 0-6 hr in urine of normotensive saline loaded rats at 100.0mg/kg, po; assay type: ADME, organism-based; details: in vivo, 100 mg/kg; how it was run: as §1
[24] = Diuretic activity was evaluated by measuring amount of Cl- during 0-6 h in urine of normotensive […] monkey at 3 mg/kg, po; assay type: ADME, organism-based; set-up: dose 3 mg/kg, route oral; details: simiiformes, in vivo; how it was run: as §5
[25] = test system: Rattus norvegicus; experiment: Diuretic activity was evaluated by measuring amount of Cl- during 0-6 hr in urine of normotensive saline loaded rats at 0.1 mg/kg, po; assay type: ADME, organism-based; set-up: dose 0.1 mg/kg, route oral; details: in vivo; how it was run: as §1
[26] = test system: Rattus norvegicus; experiment: Diuretic activity was evaluated by measuring amount of Na+ during 0-6 h in urine of normotensive saline loaded rats at 3.0 mg/kg, po; assay type: ADME, organism-based; set-up: dose 3 mg/kg, route oral; details: in vivo; how it was run: as §3
[27] = test system: Rattus norvegicus; experiment: Diuretic activity was evaluated by measuring amount of Cl- during 0-6 hr in urine of normotensive saline loaded rats at 0.3mg/kg, po; assay type: ADME, organism-based; details: in vivo; how it was run: as §1
[28] = test system: Canis familiaris; experiment: Diuretic activity was evaluated by measuring amount of Cl- during 0-6 h in urine of normotensive saline loaded dogs at 10.0 mg/kg, po; assay type: ADME, organism-based, Canis lupus familiaris; set-up: dose 10 mg/kg, route oral; details: dog, in vivo; how it was run: as §2
[29] = test system: Rattus norvegicus; experiment: Percent change of arterial blood pressure in spontaneously hypertensive rats at the dose of 10 mg/kg (p.o.) after 24 hr (control BP(mm Hg)=219); assay type: functional; details: route oral

With `CCOC(=O)COc1ccc(C(=O)c2ccc(O)c(CN)c2)c(Cl)c1Cl.Cl` the Diuretic activity [1] was 3 m equiv kg-1, the Diuretic activity [2] was 0.5 m equiv kg-1 and the Diuretic activity [3] was 7.9 m equiv kg-1. It also gave a Diuretic activity [4] of 1.6 m equiv kg-1, a Diuretic activity [5] of 6.6 m equiv kg-1 and a Diuretic activity [6] of 5.3 m equiv kg-1. The Diuretic activity [7] was 6.2 m equiv kg-1, the Diuretic activity [8] was 9.6 m equiv kg-1 and the Diuretic activity [9] was 7.5 m equiv kg-1. It also gave a Diuretic activity [10] of 2.7 m equiv kg-1, a Diuretic activity [11] of 2.7 m equiv kg-1 and a Diuretic activity [12] of 7.2 m equiv kg-1. The Diuretic activity [13] was 14 m equiv kg-1, the Diuretic activity [14] was 12.8 m equiv kg-1 and the Diuretic activity [15] was 0.5 m equiv kg-1. For the same compound, the Change [16] was -24%, the Change [17] was -6% and the Diuretic activity [18] was 1.5 m equiv kg-1. The Diuretic activity [19] was 0.7 m equiv kg-1, the Diuretic activity [20] was 14.8 m equiv kg-1 and the ED2 [21] was 3 mg/kg. The Diuretic activity [22] was 16.4 m equiv kg-1, the Diuretic activity [23] was 16.6 m equiv kg-1 and the Diuretic activity [24] was 5.3 m equiv kg-1. The Diuretic activity [25] was 8.1 m equiv kg-1, the Diuretic activity [26] was 13.9 m equiv kg-1 and the Diuretic activity [27] was 11.3 m equiv kg-1. It also gave a Diuretic activity [28] of 7 m equiv kg-1 and a Change [29] of -19%.
